# According to the RNAGym collection of RNA variant scans (doi:10.1038/s41586-018-0170-7):
# B1: tRNA (parent)
# chain: GUUCCGUUGGCGUAAUGGUAACGCGUCUCCCUCCUAAGGAGAAGACUGCGGGUUCGAGUCCCGUACGGAACG
# Variants of: B1
# Assay: yeast fitness, log relative to wild type (ln ratio); higher = fitter; tRNA-Arg(CCU), competitive growth, 37 C, 1 M NaCl
# Outline: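 Variants were counted by 125 bp paired-end Illumina sequencing after pools of a combinatorial tRNA-Arg(CCU) library, held on a HIS3 centromeric plasmid in BY4742 lacking the chromosomal gene, grew ~6.5 generations (~26.5 h) in SC-HIS 1M NaCl at 37 °C. Each genotype's fitness is the natural log of its generations relative to the wild type's. Generations were OD-scaled log2 output/input frequencies, inverse-variance weighted over replicates.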
row,Variant,yeast fitness (ln)
1,GUUCCAUUGGCGUAAUGGUAACGCGUUUCCCUCCUAAGGAGAAGACUGCGGGUUCGAGUCCCGUAAGGAUCG [G6A C27U C66A A70U],-0.107
2,GUUCCGUUGGCGUAAUGGUAACGCGUCUCCCUCCUAAGGAGAAGACUGCGGGUUCGAGUCCCGUACGGGUUG [A69G A70U C71U],-0.162
3,ACUCCGUUGGCGUAAUGGUAACGCGUUUCCCUCCUAAGGAGACGAUUGCGGGUUCGAGUCCCGUAAGGAAUG [G1A U2C C27U A43C C46U C66A C71U],-0.24
4,AGUCCUUUGGCGUAAUGGUAACGCGUCUCCCUCCUAAGGAGAAGAUUGCGGGUUCGAGUCCCGUACGGGGCG [G1A U2G G6U C46U A69G A70G],-0.247
5,AGUCCAUUGGCGUAAUGGUAACGCGUCUCCCUCCUAAGGAGAAGAUUGCGGGUUCGAGUCCCGUAAGGGGUG [G1A U2G G6A C46U C66A A69G A70G C71U],-0.354
6,AUUCCGUUGGCGUAAUGGUAACGCGUCUCCCUCCUAAGGAGACGAUUGCGGGUUCGAGUCCCGUAAGGAGUG [G1A A43C C46U C66A A70G C71U],-0.191
7,GCUCCGUUGGCGUAAUGGUAACGCGUCUCCCUCCUAAGGAGACGACUGCGGGUUCGAGUCCCGUAAGGAAUG [U2C A43C C66A C71U],-0.169
8,GCUCCGUUGGCGUAAUGGUAACGCGUUUCCCUCCUAAGGAGAAGAUUGCGGGUUCGAGUCCCGUAUGGGUCG [U2C C27U C46U C66U A69G A70U],-0.137
9,AGUCCAUUGGCGUAAUGGUAACGCGUCUCCCUCCUAAGGAGAAGAUUGCGGGUUCGAGUCCCGUAUGGGGUG [G1A U2G G6A C46U C66U A69G A70G C71U],-0.413
10,GCUCCGUUGGCGUAAUGGUAACGCGUUUCCCUCCUAAGGAGAAGACUGCGGGUUCGAGUCCCGUAAGGAUUG [U2C C27U C66A A70U C71U],-0.222
11,AGUCCAUUGGCGUAAUGGUAACGCGUUUCCCUCCUAAGGAGACGAUUGCGGGUUCGAGUCCCGUACGGAUCG [G1A U2G G6A C27U A43C C46U A70U],-0.215
12,GGUCCUUUGGCGUAAUGGUAACGCGUUUCCCUCCUAAGGAGACGACUGCGGGUUCGAGUCCCGUACGGGUCG [U2G G6U C27U A43C A69G A70U],-0.315
13,AGUCCUUUGGCGUAAUGGUAACGCGUUUCCCUCCUAAGGAGAAGACUGCGGGUUCGAGUCCCGUACGGAAUG [G1A U2G G6U C27U C71U],-0.358
14,GCUCCGUUGGCGUAAUGGUAACGCGUUUCCCUCCUAAGGAGAAGACUGCGGGUUCGAGUCCCGUACGGGUUG [U2C C27U A69G A70U C71U],-0.278
15,ACUCCAUUGGCGUAAUGGUAACGCGUUUCCCUCCUAAGGAGAAGAUUGCGGGUUCGAGUCCCGUAUGGAUUG [G1A U2C G6A C27U C46U C66U A70U C71U],-0.364
16,GUUCCGUUGGCGUAAUGGUAACGCGUUUCCCUCCUAAGGAGACGACUGCGGGUUCGAGUCCCGUACGGAUCG [C27U A43C A70U],-0.185
17,ACUCCAUUGGCGUAAUGGUAACGCGUCUCCCUCCUAAGGAGACGACUGCGGGUUCGAGUCCCGUACGGAUUG [G1A U2C G6A A43C A70U C71U],-0.088
18,GGUCCGUUGGCGUAAUGGUAACGCGUCUCCCUCCUAAGGAGAAGACUGCGGGUUCGAGUCCCGUAAGGGGUG [U2G C66A A69G A70G C71U],-0.152
19,AGUCCAUUGGCGUAAUGGUAACGCGUCUCCCUCCUAAGGAGACGACUGCGGGUUCGAGUCCCGUACGGGGCG [G1A U2G G6A A43C A69G A70G],-0.238

row,Variant,yeast fitness (ln)
1,AUUCCUUUGGCGUAAUGGUAACGCGUUUCCCUCCUAAGGAGACGACUGCGGGUUCGAGUCCCGUAUGGGUUG [G1A G6U C27U A43C C66U A69G A70U C71U],-0.435
2,GUUCCAUUGGCGUAAUGGUAACGCGUUUCCCUCCUAAGGAGAAGAUUGCGGGUUCGAGUCCCGUAAGGGGUG [G6A C27U C46U C66A A69G A70G C71U],-0.221
3,GGUCCGUUGGCGUAAUGGUAACGCGUUUCCCUCCUAAGGAGACGAUUGCGGGUUCGAGUCCCGUAUGGAUCG [U2G C27U A43C C46U C66U A70U],-0.271
4,AGUCCAUUGGCGUAAUGGUAACGCGUUUCCCUCCUAAGGAGAAGAUUGCGGGUUCGAGUCCCGUACGGGUCG [G1A U2G G6A C27U C46U A69G A70U],-0.233
5,GUUCCUUUGGCGUAAUGGUAACGCGUUUCCCUCCUAAGGAGACGAUUGCGGGUUCGAGUCCCGUACGGAACG [G6U C27U A43C C46U],-0.155
6,GGUCCUUUGGCGUAAUGGUAACGCGUCUCCCUCCUAAGGAGACGAUUGCGGGUUCGAGUCCCGUAUGGAAUG [U2G G6U A43C C46U C66U C71U],-0.309
7,GGUCCGUUGGCGUAAUGGUAACGCGUCUCCCUCCUAAGGAGAAGAUUGCGGGUUCGAGUCCCGUAUGGAAUG [U2G C46U C66U C71U],-0.115
8,GUUCCGUUGGCGUAAUGGUAACGCGUUUCCCUCCUAAGGAGAAGACUGCGGGUUCGAGUCCCGUAUGGAGUG [C27U C66U A70G C71U],-0.183
9,GCUCCGUUGGCGUAAUGGUAACGCGUCUCCCUCCUAAGGAGACGACUGCGGGUUCGAGUCCCGUACGGGAUG [U2C A43C A69G C71U],-0.138
10,GUUCCGUUGGCGUAAUGGUAACGCGUUUCCCUCCUAAGGAGACGAUUGCGGGUUCGAGUCCCGUAAGGAUCG [C27U A43C C46U C66A A70U],-0.0585
11,ACUCCUUUGGCGUAAUGGUAACGCGUUUCCCUCCUAAGGAGAAGAUUGCGGGUUCGAGUCCCGUAUGGAUCG [G1A U2C G6U C27U C46U C66U A70U],-0.128
12,GCUCCUUUGGCGUAAUGGUAACGCGUUUCCCUCCUAAGGAGAAGAUUGCGGGUUCGAGUCCCGUAUGGGUCG [U2C G6U C27U C46U C66U A69G A70U],-0.218
13,AGUCCGUUGGCGUAAUGGUAACGCGUCUCCCUCCUAAGGAGACGAUUGCGGGUUCGAGUCCCGUACGGGGCG [G1A U2G A43C C46U A69G A70G],-0.141
14,GGUCCAUUGGCGUAAUGGUAACGCGUCUCCCUCCUAAGGAGAAGACUGCGGGUUCGAGUCCCGUACGGGGUG [U2G G6A A69G A70G C71U],-0.181
15,AGUCCGUUGGCGUAAUGGUAACGCGUCUCCCUCCUAAGGAGAAGACUGCGGGUUCGAGUCCCGUACGGAUUG [G1A U2G A70U C71U],0.00659
16,GGUCCAUUGGCGUAAUGGUAACGCGUCUCCCUCCUAAGGAGACGACUGCGGGUUCGAGUCCCGUAUGGGUUG [U2G G6A A43C C66U A69G A70U C71U],-0.407
17,GUUCCUUUGGCGUAAUGGUAACGCGUCUCCCUCCUAAGGAGAAGACUGCGGGUUCGAGUCCCGUAAGGAUUG [G6U C66A A70U C71U],-0.412
18,GCUCCGUUGGCGUAAUGGUAACGCGUUUCCCUCCUAAGGAGACGAUUGCGGGUUCGAGUCCCGUAAGGAUUG [U2C C27U A43C C46U C66A A70U C71U],-0.269
